Measured values reported in ChEMBL document CHEMBL2331322, “Synthesis and antimicrobial activity of some new benzo and naphthonitrile derivatives” (2013).
≈ marks a conversion by molar mass, not a printed value.

Columns and labels:
Assay type in all cases: functional
Fusarium oxysporum [1] = assay: Antimicrobial activity against Fusarium oxysporum at 1 mg/mL after 48 hrs by agar disc diffusion method; details: read-out: DIZ
In short: (§1)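 Sterile 5 mm filter paper disks were impregnated with test solution in DMF (1 mg/mL) and placed on agar plates seeded with the test organism, in triplicate. Bacteria were incubated at 37 °C for 24 h and fungi for […] (so in the source). The read-out was the average inhibition zone diameter around the disks, in mm.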

Fusarium oxysporum [2] = assay: Antimicrobial activity against Fusarium oxysporum after 48 hrs by microdilution susceptibility test
In short: (§2)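 MIC was determined by broth microdilution, using Müller–Hinton broth for bacteria and Sabouraud liquid medium for fungi. Stocks were made in DMF and serially diluted twofold. Wells were inoculated at 10⁶ CFU/mL and plates incubated at 36 °C for 24–48 h, with controls included. Only compounds giving agar-diffusion zones >14 mm were tested.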

Escherichia coli [3] = assay: Antimicrobial activity against Escherichia coli at 1 mg/mL after 24 hrs by agar disc diffusion method; details: read-out: DIZ; in short: as §1
Bacillus subtilis [4] = assay: Antimicrobial activity against Bacillus subtilis after 24 hrs by microdilution susceptibility test; in short: as §2
Botrytis fabae [5] = assay: Antimicrobial activity against Botrytis fabae after 48 hrs by microdilution susceptibility test; in short: as §2
Bacillus thuringiensis [6] = assay: Antimicrobial activity against Bacillus thuringiensis after 24 hrs by microdilution susceptibility test; in short: as §2
Escherichia coli [7] = assay: Antimicrobial activity against Escherichia coli after 24 hrs by microdilution susceptibility test; in short: as §2
Pseudomonas aeruginosa [8] = assay: Antimicrobial activity against Pseudomonas aeruginosa after 24 hrs by microdilution susceptibility test; in short: as §2
Pseudomonas aeruginosa [9] = assay: Antimicrobial activity against Pseudomonas aeruginosa at 1 mg/mL after 24 hrs by agar disc diffusion method; details: read-out: DIZ; in short: as §1
Botrytis fabae [10] = assay: Antimicrobial activity against Botrytis fabae at 1 mg/mL […] by agar disc diffusion method; details: read-out: DIZ
Bacillus thuringiensis [11] = assay: Antimicrobial activity against Bacillus thuringiensis at 1 mg/mL after 24 hrs by agar disc diffusion method; details: read-out: DIZ; in short: as §1
Bacillus subtilis [12] = assay: Antimicrobial activity against Bacillus subtilis at 1 mg/mL after 24 hrs by agar disc diffusion method; details: read-out: DIZ; in short: as §1

Compound | zone of inhibition at 1000 µg/mL (Fusarium oxysporum [1]) | MIC (Fusarium oxysporum [2]) | zone of inhibition at 1000 µg/mL (Escherichia coli [3]) | MBC (Bacillus subtilis [4]) | MIC (Bacillus subtilis [4]) | MIC (Botrytis fabae [5]) | MIC (Bacillus thuringiensis [6]) | MBC (Escherichia coli [7]) | MIC (Escherichia coli [7]) | MIC (Pseudomonas aeruginosa [8]) | zone of inhibition at 1000 µg/mL (Pseudomonas aeruginosa [9]) | zone of inhibition at 1000 µg/mL (Botrytis fabae [10]) | zone of inhibition at 1000 µg/mL (Bacillus thuringiensis [11]) | zone of inhibition at 1000 µg/mL (Bacillus subtilis [12])
N#Cc1ccccc1C(/N=N/c1ccc([N+](=O)[O-])cc1)C(N)=O (stereo not given) | 35 mm | 12.5 µg/mL (≈ 40.4 µM) | 15 mm | 50 µg/mL (≈ 162 µM) | 6.25 µg/mL (≈ 20.2 µM) | 12.5 µg/mL (≈ 40.4 µM) | 12.5 µg/mL (≈ 40.4 µM) | 200 µg/mL (≈ 647 µM) | 25 µg/mL (≈ 80.8 µM) | 25 µg/mL (≈ 80.8 µM) | 16 mm | 38 mm | 35 mm | 33 mm
N#CCc1ccccc1C#N | 14 mm | 50 µg/mL (≈ 352 µM) | 16 mm | 200 µg/mL (≈ 1410 µM) | 100 µg/mL (≈ 703 µM) | 100 µg/mL (≈ 703 µM) | 50 µg/mL (≈ 352 µM) | 200 µg/mL (≈ 1410 µM) | 100 µg/mL (≈ 703 µM) | 100 µg/mL (≈ 703 µM) | 15 mm | 15 mm | 15 mm | 15 mm
N#Cc1ccccc1C(C#N)/N=N/c1ccccc1 (stereo not given) | 38 mm | 12.5 µg/mL (≈ 50.8 µM) | 33 mm | 100 µg/mL (≈ 406 µM) | 12.5 µg/mL (≈ 50.8 µM) | 12.5 µg/mL (≈ 50.8 µM) | 25 µg/mL (≈ 102 µM) | 200 µg/mL (≈ 812 µM) | 25 µg/mL (≈ 102 µM) | 12.5 µg/mL (≈ 50.8 µM) | 30 mm | 40 mm | 30 mm | 37 mm
N#Cc1ccccc1C(C#N)/N=N/c1ccc(Cl)cc1 (stereo not given) | 38 mm | 6.25 µg/mL (≈ 22.3 µM) | 37 mm | 50 µg/mL (≈ 178 µM) | 3.12 µg/mL (≈ 11.1 µM) | 6.25 µg/mL (≈ 22.3 µM) | 6.25 µg/mL (≈ 22.3 µM) | 200 µg/mL (≈ 712 µM) | 6.25 µg/mL (≈ 22.3 µM) | 12.5 µg/mL (≈ 44.5 µM) | 35 mm | 39 mm | 38 mm | 42 mm
Cc1ccc(/N=N/C(C#N)c2ccccc2C#N)cc1 (stereo not given) | 33 mm | 12.5 µg/mL (≈ 48 µM) | 30 mm | 100 µg/mL (≈ 384 µM) | 12.5 µg/mL (≈ 48 µM) | 25 µg/mL (≈ 96 µM) | 25 µg/mL (≈ 96 µM) | 200 µg/mL (≈ 768 µM) | 25 µg/mL (≈ 96 µM) | 25 µg/mL (≈ 96 µM) | 16 mm | 35 mm | 33 mm | 35 mm
COc1ccc(/N=N/C(C#N)c2ccccc2C#N)cc1 (stereo not given) | 37 mm | 12.5 µg/mL (≈ 45.2 µM) | 35 mm | 100 µg/mL (≈ 362 µM) | 6.25 µg/mL (≈ 22.6 µM) | 12.5 µg/mL (≈ 45.2 µM) | 12.5 µg/mL (≈ 45.2 µM) | 50 µg/mL (≈ 181 µM) | 12.5 µg/mL (≈ 45.2 µM) | 25 µg/mL (≈ 90.5 µM) | 30 mm | 38 mm | 36 mm | 39 mm
N#Cc1ccccc1C(C#N)/N=N/c1ccc([N+](=O)[O-])cc1 (stereo not given) | 41 mm | 6.25 µg/mL (≈ 21.5 µM) | 36 mm | 50 µg/mL (≈ 172 µM) | 3.12 µg/mL (≈ 10.7 µM) | 6.25 µg/mL (≈ 21.5 µM) | 6.25 µg/mL (≈ 21.5 µM) | 100 µg/mL (≈ 343 µM) | 6.25 µg/mL (≈ 21.5 µM) | 6.25 µg/mL (≈ 21.5 µM) | 35 mm | 40 mm | 37 mm | 43 mm
N#Cc1ccccc1C(/N=N/c1ccccc1)C(N)=O (stereo not given) | 27 mm | 12.5 µg/mL (≈ 47.3 µM) | 15 mm | 100 µg/mL (≈ 378 µM) | 12.5 µg/mL (≈ 47.3 µM) | 25 µg/mL (≈ 94.6 µM) | 12.5 µg/mL (≈ 47.3 µM) | 200 µg/mL (≈ 757 µM) | 25 µg/mL (≈ 94.6 µM) | 25 µg/mL (≈ 94.6 µM) | 31 mm | 15 mm | 37 mm | 37 mm
N#Cc1ccccc1C(/N=N/c1ccc(Cl)cc1)C(N)=O (stereo not given) | 16 mm | 25 µg/mL (≈ 83.7 µM) | 27 mm | 50 µg/mL (≈ 167 µM) | 6.25 µg/mL (≈ 20.9 µM) | 12.5 µg/mL (≈ 41.8 µM) | 12.5 µg/mL (≈ 41.8 µM) | 100 µg/mL (≈ 335 µM) | 12.5 µg/mL (≈ 41.8 µM) | 25 µg/mL (≈ 83.7 µM) | 15 mm | 16 mm | 33 mm | 38 mm
Cc1ccc(/N=N/C(C(N)=O)c2ccccc2C#N)cc1 (stereo not given) | 38 mm | 25 µg/mL (≈ 89.8 µM) | 15 mm | 100 µg/mL (≈ 359 µM) | 25 µg/mL (≈ 89.8 µM) | 25 µg/mL (≈ 89.8 µM) | 50 µg/mL (≈ 180 µM) | 200 µg/mL (≈ 719 µM) | 50 µg/mL (≈ 180 µM) | 12.5 µg/mL (≈ 44.9 µM) | 16 mm | 20 mm | 36 mm | 31 mm
COc1ccc(/N=N/C(C(N)=O)c2ccccc2C#N)cc1 (stereo not given) | 16 mm | 25 µg/mL (≈ 84.9 µM) | 30 mm | 100 µg/mL (≈ 340 µM) | 25 µg/mL (≈ 84.9 µM) | 50 µg/mL (≈ 170 µM) | 12.5 µg/mL (≈ 42.5 µM) | 100 µg/mL (≈ 340 µM) | 12.5 µg/mL (≈ 42.5 µM) | 25 µg/mL (≈ 84.9 µM) | 32 mm | 26 mm | 19 mm | 32 mm
CC1(C)S[C@@H]2[C@H](NC(=O)[C@H](N)c3ccccc3)C(=O)N2[C@H]1C(=O)O [AMPICILLIN] |  |  | 38 mm | 50 µg/mL (≈ 143 µM) | 3.12 µg/mL (≈ 8.94 µM) |  |  | 25 µg/mL (≈ 71.5 µM) | 6.25 µg/mL (≈ 17.9 µM) |  |  |  |  | 40 mm
CC(=O)OCC1=C(C(=O)O)N2C(=O)[C@@H](NC(=O)Cc3cccs3)[C@H]2SC1 [CEPHALOTHIN] |  |  | 38 mm |  | 6.25 µg/mL (≈ 15.8 µM) |  | 6.25 µg/mL (≈ 15.8 µM) |  | 6.25 µg/mL (≈ 15.8 µM) | 6.25 µg/mL (≈ 15.8 µM) | 37 mm |  | 37 mm | 36 mm
O=C(N[C@H](CO)[C@H](O)c1ccc([N+](=O)[O-])cc1)C(Cl)Cl [CHLORAMPHENICOL] |  |  | 37 mm |  | 3.12 µg/mL (≈ 9.67 µM) |  | 3.12 µg/mL (≈ 9.67 µM) |  | 6.25 µg/mL (≈ 19.3 µM) | 6.25 µg/mL (≈ 19.3 µM) | 38 mm |  | 44 mm | 44 mm
C[C@@H]1C[C@@H]([C@H](O)CC2CC(=O)NC(=O)C2)C(=O)[C@@H](C)C1 [CYCLOHEXIMIDE] | 43 mm | 3.12 µg/mL (≈ 11.1 µM) |  |  |  | 3.12 µg/mL (≈ 11.1 µM) |  |  |  |  |  | 42 mm |  | 
